Measured values reported in ChEMBL document CHEMBL2413007, “Synthesis of polysubstituted benzofuran derivatives as novel inhibitors of parasitic growth” (Bioorg Med Chem, 2013).

Tests used:
[1] = test system: Trypanosoma brucei gambiense; assay: Antitrypanosomal activity against Trypanosoma brucei gambiense Feo bloodstream form after 72 hrs by fluorescence assay; type: functional, organism-based
Procedure, shortened: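 Bloodstream forms of strain Feo grown in HMI9 with 10% FCS, 37 °C, 5% CO₂. Log-phase cells harvested by centrifugation (3000g) and used at once, seeded at 3 × 10⁴ cells/ml. Inhibitor concentration series, final DMSO ≤1%. Resazurin added after 72 h (final 45 µM), fluorescence (ex 530/em 590 nm) read 4 h later. Inhibition relative to untreated parasites; triplicates, experiment repeated twice.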

Plasmodium falciparum = assay: Antiplasmodial activity against erythrocytic stages of chloroquine-resistant Plasmodium falciparum FcB1/Columbia incubated for 24 hrs followed by [3H]-hypoxanthine addition measured after 24 hrs by liquid scintillation spectrometry; type: functional, organism-based
Procedure, shortened: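 Asynchronous FcB1/Colombia cultured on human erythrocytes in RPMI 1640 + 8% heat-inactivated human serum, 37 °C, 3% CO₂/6% O₂/91% N₂. DMSO stocks 10 mM, two-fold serial dilutions; 1% parasitaemia, 1% final haematocrit. 24 h drug exposure, then 0.5 µCi [³H]-hypoxanthine per well, 24 h more; freeze-thaw, filter harvest, scintillation counting versus untreated same-plate control. IC50 from concentration–response curve; mean ± SD of several independent experiments; chloroquine control.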

| Compound | IC50 [1] | IC50 (Plasmodium falciparum) |
| --- | --- | --- |
| COc1ccc(-c2oc3ccccc3c2C(=O)c2ccccc2)cc1 | 21.2 µM | > 50 µM |
| COc1ccc(-c2oc3ccccc3c2C(=O)c2ccc([N+](=O)[O-])cc2)cc1 | > 50 µM | > 50 µM |
| COc1ccc(-c2oc3ccccc3c2C(=O)c2c(O)cc(OC)cc2OC)cc1 | 6.7 µM | > 25 µM |
| O=C(c1ccccc1)c1c(C2CC2)oc2ccccc12 | 20.9 µM | > 50 µM |
| O=C(c1ccccc1)c1c(-c2ccccc2)oc2ccccc12 | 15.5 µM | > 50 µM |
| O=C(c1ccc([N+](=O)[O-])cc1)c1c(-c2ccccc2)oc2ccccc12 | > 50 µM | > 50 µM |
| COc1ccc(-c2oc3cccc(O)c3c2C(=O)c2ccccc2)cc1 | 6.5 µM | > 25 µM |
| COc1ccc(C(=O)c2c(-c3ccc(OC)cc3)oc3cccc(O)c23)cc1 | 7.7 µM | > 25 µM |
| COc1ccc(-c2oc3cccc(O)c3c2C(=O)c2cccc3ccccc23)cc1 | 4.2 µM | > 50 µM |
| CCOc1ccc2ccccc2c1C(=O)c1c(-c2ccc(OC)cc2)oc2cccc(O)c12 | 1.5 µM | > 25 µM |
| COc1ccc(C(=O)c2c(C3CC3)oc3cccc(O)c23)cc1 | 3.7 µM | > 50 µM |
| O=C(c1cccc2ccccc12)c1c(C2CC2)oc2cccc(O)c12 | 4.6 µM | > 50 µM |
| CCOc1ccc2ccccc2c1C(=O)c1c(C2CC2)oc2cccc(O)c12 | 2 µM | > 25 µM |
| COc1ccc(-c2oc3cccc(OC)c3c2C(=O)c2ccccc2)cc1 | 11.8 µM | > 50 µM |
| COc1ccc(C(=O)c2c(-c3ccc(OC)cc3)oc3cccc(OC)c23)cc1 | 8.3 µM | > 25 µM |
| COc1ccc(-c2oc3cccc(OC)c3c2C(=O)c2cccc3ccccc23)cc1 | 12.4 µM | > 50 µM |
| COc1ccc(-c2oc3cccc(OC)c3c2C(=O)c2ccc(Cl)cc2)cc1 | 5.5 µM | > 50 µM |
| COc1ccc(-c2oc3cccc(OC)c3c2C(=O)c2ccc(OC(=O)C(C)(C)C)c(OC)c2)cc1 | 8.4 µM | > 50 µM |
| COc1ccc(-c2oc3cccc(OC)c3c2C(=O)c2c(OC)cc(OC)cc2OC)cc1 | > 50 µM | > 50 µM |
| COc1ccc(-c2cc3c(OC(=O)c4ccccc4)cccc3o2)cc1 | 3.2 µM | > 25 µM |

| Compound | IC50 [1] | IC50 (Plasmodium falciparum) |
| --- | --- | --- |
| COc1ccc(C(=O)Oc2cccc3oc(-c4ccc(OC)cc4)cc23)cc1 | 1.8 µM | 11.2 µM |
| COc1ccc(-c2cc3c(OC(=O)c4c(O)cc(OC)cc4OC)cccc3o2)cc1 | > 50 µM | 7.9 µM |
| COc1ccc(-c2cc3c(OC(=O)c4cccc5ccccc45)cccc3o2)cc1 | 14.9 µM | > 50 µM |
| CCOc1ccc2ccccc2c1C(=O)Oc1cccc2oc(-c3ccc(OC)cc3)cc12 | 7.7 µM | > 50 µM |
| COc1ccc(-c2cc3c(OC(=O)c4ccc(Cl)cc4)cccc3o2)cc1 | 1.5 µM | > 25 µM |
| COc1ccc(-c2cc3c(OC(=O)c4ccc([N+](=O)[O-])cc4)cccc3o2)cc1 | 1.7 µM | > 50 µM |
| O=C(Oc1cccc2oc(C3CC3)cc12)c1ccccc1 | 14.7 µM | > 50 µM |
| COc1ccc(C(=O)Oc2cccc3oc(C4CC4)cc23)cc1 | 2.7 µM | > 50 µM |
| O=C(Oc1cccc2oc(C3CC3)cc12)c1cccc2ccccc12 | 12.6 µM | > 50 µM |
| CCOc1ccc2ccccc2c1C(=O)Oc1cccc2oc(C3CC3)cc12 | 6.4 µM | > 25 µM |
| O=C(Oc1cccc2oc(C3CC3)cc12)c1ccc(Cl)cc1 | 7.1 µM | > 50 µM |
| O=C(Oc1cccc2oc(C3CC3)cc12)c1ccc([N+](=O)[O-])cc1 | 12.2 µM | > 50 µM |
| O=C(Oc1cccc2oc(-c3ccccc3)cc12)c1ccccc1 | 14 µM | > 25 µM |
| COc1ccc(C(=O)Oc2cccc3oc(-c4ccccc4)cc23)cc1 | 1.7 µM | > 25 µM |
| O=C(Oc1cccc2oc(-c3ccccc3)cc12)c1cccc2ccccc12 | 21.3 µM | > 25 µM |
| CCOc1ccc2ccccc2c1C(=O)Oc1cccc2oc(-c3ccccc3)cc12 | 6.7 µM | > 50 µM |
| O=C(Oc1cccc2oc(-c3ccccc3)cc12)c1ccc(Cl)cc1 | 1.6 µM | > 25 µM |
| O=C(Oc1cccc2oc(-c3ccccc3)cc12)c1ccc([N+](=O)[O-])cc1 | 1.8 µM | > 25 µM |
| Cc1cc(C)cc(-c2cc3c(OC(=O)c4ccccc4)cccc3o2)c1 | 2 µM | 6 µM |
| N=C(N)c1ccc(OCCCCCOc2ccc(C(=N)N)cc2)cc1 [PENTAMIDINE] | 0.011 µM |  |
